Assay results taken from ChEMBL document CHEMBL1949631, “Novel 3-phenylpiperidine-4-carboxamides as highly potent and orally long-acting neurokinin-1 receptor antagonists with reduced CYP3A induction” (Bioorg Med Chem, 2012).

What was measured:
Substance-P receptor = Substance-P receptor (Homo sapiens, UniProt P25103); experiment: Displacement of [125I]BH-SP from tachykinin NK1 receptor in human IM9 cells after 30 mins by scintillation counting; type: cell-based, IM-9
How it was run: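 Receptor membranes from human IM-9 lymphoblasts (grown 3 days, homogenised, spun 40,000 g) in 50 mM Tris-HCl pH 7.4 with 0.02% BSA, protease inhibitors and 3 mM MnCl2. Incubated with [125I]BH-SP (final 130 pM) for 30 min at room temperature in 0.2 mL. Nonspecific binding defined with 2×10^-6 M SP. Read by rapid GF/C filtration (PEI-soaked filters), three washes, scintillation counting.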

Cavia porcellus [1] = experiment: Inhibition of GR73632-induced increase in locomotor activity in Hartley guinea pig at 0.3 mg/kg, iv after 5 mins relative to control; type: functional
How it was run: (§1)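 Male Hartley guinea pigs, 6–8 per group. Compound or vehicle in DMA-PEG400 (1:1, v/v), 0.5 mL/kg, given intravenously just before intracerebroventricular infusion of the NK1 agonist […]. %inh. is taken from activity counts relative to vehicle-treated and sham-infused groups. Values are averages of 5–10 independent experiments.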

[2] = target: T1, Nuclear receptor subfamily 1 group I member 2 (Homo sapiens, UniProt O75469); experiment: Induction of human PXR-mediated CYP3A activity at 10 uM
T1 sequence (O75469 whole entry): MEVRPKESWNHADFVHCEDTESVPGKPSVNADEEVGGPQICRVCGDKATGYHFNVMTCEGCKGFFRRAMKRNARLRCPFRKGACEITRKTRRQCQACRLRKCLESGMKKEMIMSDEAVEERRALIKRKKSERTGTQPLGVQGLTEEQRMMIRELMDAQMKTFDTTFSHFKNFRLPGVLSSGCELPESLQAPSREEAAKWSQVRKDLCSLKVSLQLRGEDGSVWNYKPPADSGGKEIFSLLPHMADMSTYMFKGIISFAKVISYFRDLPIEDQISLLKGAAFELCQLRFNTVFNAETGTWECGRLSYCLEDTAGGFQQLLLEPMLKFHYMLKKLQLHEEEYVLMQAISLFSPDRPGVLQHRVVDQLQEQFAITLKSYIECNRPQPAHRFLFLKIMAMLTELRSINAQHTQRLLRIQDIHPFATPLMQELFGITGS

[3] = (§2) Metabolic stability in human liver microsomes assessed as parent compound remaining at 1 uM after 15 to 30 mins by HPLC analysis; type: ADME, Microsome; settings: liver microsomes, read-out: Stability
How it was run: (§3)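 Compound at 1 μM incubated with human liver microsomes for 15 and 30 min under standard conditions. Remaining parent compound quantified by HPLC and expressed as μL/mg/min.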

Cavia porcellus [4] = experiment: Inhibition of GR73632-induced increase in locomotor activity in Hartley guinea pig at 0.1 mg/kg, iv after 5 mins relative to control; type: functional; how it was run: as §1
Liver microsomes = experiment: as §2; type: ADME, Microsome; settings: microsomes, 1 µM; how it was run: as §3

Chain of Substance-P receptor (P25103 whole entry): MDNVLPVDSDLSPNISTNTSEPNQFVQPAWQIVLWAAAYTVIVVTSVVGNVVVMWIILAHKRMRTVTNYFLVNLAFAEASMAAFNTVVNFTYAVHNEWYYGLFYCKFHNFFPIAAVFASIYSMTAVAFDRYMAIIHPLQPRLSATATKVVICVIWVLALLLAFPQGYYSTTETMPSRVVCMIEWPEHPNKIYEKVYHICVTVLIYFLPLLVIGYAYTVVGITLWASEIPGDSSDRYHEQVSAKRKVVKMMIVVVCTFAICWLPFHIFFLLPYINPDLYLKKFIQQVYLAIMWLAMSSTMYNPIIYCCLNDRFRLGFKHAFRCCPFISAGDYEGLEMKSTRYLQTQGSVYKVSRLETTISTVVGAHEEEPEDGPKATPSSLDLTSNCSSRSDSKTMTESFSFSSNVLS

| SMILES | IC50 (Substance-P receptor) | inhibition in vivo at 0.3 mg/kg (Cavia porcellus [1]) | further results |
| --- | --- | --- | --- |
| CC(=O)N1CCC(C(=O)N2CC[C@H](C(=O)N(C)Cc3cc(C(F)(F)F)cc(C(F)(F)F)c3)[C@@H](c3ccc(C)cc3)C2)CC1 (racemic) | 180 pM | – | – |
| CC(=O)N1CCC(C(=O)N2CC[C@H](C(=O)N(C)Cc3cc(C(F)(F)F)cc(C(F)(F)F)c3)[C@@H](c3ccccc3C)C2)CC1 (racemic) | 32 pM | 60.1% | – |
| CC(=O)N1CCC(C(=O)N2CC[C@H](C(=O)N(C)Cc3cc(C(F)(F)F)cc(C(F)(F)F)c3)[C@@H](c3ccc(F)cc3)C2)CC1 (racemic) | 52 pM | 41.4% | – |
| CC(=O)N1CCC(C(=O)N2CC[C@H](C(=O)N(C)Cc3cc(C(F)(F)F)cc(C(F)(F)F)c3)[C@@H](c3ccc(F)cc3C)C2)CC1 (racemic) | 47 pM | 105% | Activity [2]: 2%; microsomal CLint at 1 µM [3]: 111 µL/min/mg |
| Cc1cc(F)ccc1[C@@H]1CN(C(=O)C(N)=O)CC[C@H]1C(=O)N(C)Cc1cc(C(F)(F)F)cc(C(F)(F)F)c1 | > 100000 pM | – | – |
| CC(=O)N1CC[C@H](C(=O)N(C)Cc2cc(C(F)(F)F)cc(C(F)(F)F)c2)[C@H](c2ccccc2)C1 (racemic) | 3200 pM | – | – |
| CC(=O)N1CCC(C(=O)N2CC[C@H](C(=O)N(C)Cc3cc(C(F)(F)F)cc(C(F)(F)F)c3)[C@@H](c3cccc(C)c3)C2)CC1 (racemic) | 140 pM | – | – |
| CC(=O)NCC(=O)N1CC[C@H](C(=O)N(C)Cc2cc(C(F)(F)F)cc(C(F)(F)F)c2)[C@@H](c2ccc(F)cc2C)C1 (racemic) | 43 pM | 48.9% | microsomal CLint at 1 µM [3]: 59 µL/min/mg |
| CC(=O)N1CCC(C(=O)N2CCC(C(=O)N(C)Cc3cc(C(F)(F)F)cc(C(F)(F)F)c3)=C(c3ccccc3)C2)CC1 | 170 pM | – | – |
| CC(=O)NCC(=O)N1CC[C@@H](C(=O)N(C)Cc2cc(C(F)(F)F)cc(C(F)(F)F)c2)[C@H](c2ccccc2)C1 (racemic) | 12000 pM | – | – |
| CONC(=O)N1CC[C@H](C(=O)N(C)Cc2cc(C(F)(F)F)cc(C(F)(F)F)c2)[C@@H](c2ccc(F)cc2C)C1 (racemic) | 73 pM | – | inhibition in vivo at 0.1 mg/kg (Cavia porcellus [4]): -23.9% |
| CC(=O)N1CC[C@@H](C(=O)N(C)Cc2cc(C(F)(F)F)cc(C(F)(F)F)c2)[C@H](c2ccccc2)C1 (racemic) | 2600 pM | – | – |
| Cc1cc(F)ccc1[C@H]1CN(C(=O)C(N)=O)CC[C@@H]1C(=O)N(C)Cc1cc(C(F)(F)F)cc(C(F)(F)F)c1 (racemic) | 52 pM | 86.7% | Stability (Liver microsomes): 40 µL/min/mg |
